# Legend:
# [1] = target: T1, Protein cereblon/Androgen receptor (Homo sapiens, UniProt P10275+Q96SW2); experiment: Protac activity at CRBN/AR in human LNCaP cells assessed as AR degradation at 0.1 uM by western blotting analysis relative to control; format: cell-based
# In short: (§1)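 LNCaP (IMDM) or 22RV1 (RPMI 1640) cells with 10% FBS at 37 °C, 5% CO2, treated with DMSO vehicle as control. Cells lysed in RIPA buffer (50 mM Tris-HCl pH 7.5, 150 mM NaCl, 1% Triton X-100, 0.1% SDS, 0.5% deoxycholate, protease inhibitors). Protein quantified by Bradford assay. Immunoblotted for AR with tubulin as loading control, HRP chemiluminescence detection.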
# LNCaP = experiment: Antiproliferative activity against human LNCaP cells assessed as reduction in cell viability after 6 days by CellTiter-Glo assay; format: functional; settings: 144 h, time 6 day
# In short: (§2)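 LNCaP seeded at 1.5 × 10³ and VCaP at 4 × 10³ cells per well in 96-well plates. Cells grown in IMDM with 10% FBS and antibiotic-antimycotic at 37 °C, 5% CO2, with DMSO as vehicle. IC50 from nonlinear regression of log(inhibitor) versus response.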
# VCaP = experiment: Antiproliferative activity against human VCaP cells assessed as reduction in cell viability after 6 days by CellTiter-Glo assay; format: functional; settings: 144 h, time 6 day; in short: as §2
# [2] = target: T1, Protein cereblon/Androgen receptor; experiment: Protac activity at CRBN/AR in human LNCaP cells assessed as AR degradation at 1 uM by Western blotting analysis relative to control; format: cell-based; in short: as §1
# [3] = Metabolic stability in mouse liver microsomes assessed as compound remaining at 1 uM after 30 mins in presence of NADPH-regenerating system; format: ADME, Microsome; settings: read-out: Stabilty
# In short: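 Mouse liver microsomes at 0.5 mg protein/mL in 100 mM PBS, pH 7.4. Reaction started with NADPH-regenerating solution (1.3 mM NADP+, 3.3 mM glucose-6-phosphate, 0.4 U/mL G6PDH, 3.3 mM MgCl2). Incubated 30 min at 37 °C, stopped with ice-cold acetonitrile, centrifuged. Percent remaining reported as mean ± SD, n = 3.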
# [4] = target: T1, Protein cereblon/Androgen receptor; experiment: Protac activity at CRBN/AR in human LNCaP cells assessed as AR degradation at 10 uM by Western blotting analysis relative to control; format: cell-based; in short: as §1
# [5] = Half life in ICR mouse at 5 mg/kg, iv by LC-MS/MS analysis; format: ADME, organism-based; settings: in vivo
# In short: (§3)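 Male ICR mice, 7 weeks old. Single dose of 5 mg/kg IV or IP in 5% DMSO, 52% PEG400, 3% Tween 80 in water, or 30 mg/kg PO in 20% PEG400 and 3% Tween 80 in water. Retro-orbital blood sampled over time. Plasma protein-precipitated with acetonitrile (1:10) and analysed by LC-MS/MS. Parameters from noncompartmental analysis of mean data, n = 3.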
# [6] = Tmax in ICR mouse at 5 mg/kg, ip by LC-MS/MS analysis; format: ADME, organism-based; settings: in vivo; in short: as §3
# [7] = Cmax in ICR mouse at 5 mg/kg, ip by LC-MS/MS analysis; format: ADME, organism-based; parameters: route intraperitoneal, dose 5 mg/kg; settings: in vivo; in short: as §3
# [8] = Cmax in ICR mouse at 30 mg/kg, po by LC-MS/MS analysis; format: ADME, organism-based; parameters: route oral, dose 30 mg/kg; settings: in vivo; in short: as §3
# [9] = Tmax in ICR mouse at 30 mg/kg, po by LC-MS/MS analysis; format: ADME, organism-based; settings: in vivo; in short: as §3
# [10] = Half life in ICR mouse at 30 mg/kg, po by LC-MS/MS analysis; format: ADME, organism-based; settings: in vivo; in short: as §3
# [11] = Half life in ICR mouse at 5 mg/kg, ip by LC-MS/MS analysis; format: ADME, organism-based; settings: in vivo; in short: as §3
# [12] = AUCt in ICR mouse at 5 mg/kg, iv by LC-MS/MS analysis; format: ADME, organism-based; parameters: dose 5 mg/kg; settings: in vivo; in short: as §3
# [13] = AUCt in ICR mouse at 5 mg/kg, ip by LC-MS/MS analysis; format: ADME, organism-based; parameters: dose 5 mg/kg; settings: in vivo; in short: as §3
# [14] = AUCt in ICR mouse at 30 mg/kg, po by LC-MS/MS analysis; format: ADME, organism-based; parameters: dose 30 mg/kg; settings: in vivo; in short: as §3
# T1 sequence (P10275 whole entry, looked up): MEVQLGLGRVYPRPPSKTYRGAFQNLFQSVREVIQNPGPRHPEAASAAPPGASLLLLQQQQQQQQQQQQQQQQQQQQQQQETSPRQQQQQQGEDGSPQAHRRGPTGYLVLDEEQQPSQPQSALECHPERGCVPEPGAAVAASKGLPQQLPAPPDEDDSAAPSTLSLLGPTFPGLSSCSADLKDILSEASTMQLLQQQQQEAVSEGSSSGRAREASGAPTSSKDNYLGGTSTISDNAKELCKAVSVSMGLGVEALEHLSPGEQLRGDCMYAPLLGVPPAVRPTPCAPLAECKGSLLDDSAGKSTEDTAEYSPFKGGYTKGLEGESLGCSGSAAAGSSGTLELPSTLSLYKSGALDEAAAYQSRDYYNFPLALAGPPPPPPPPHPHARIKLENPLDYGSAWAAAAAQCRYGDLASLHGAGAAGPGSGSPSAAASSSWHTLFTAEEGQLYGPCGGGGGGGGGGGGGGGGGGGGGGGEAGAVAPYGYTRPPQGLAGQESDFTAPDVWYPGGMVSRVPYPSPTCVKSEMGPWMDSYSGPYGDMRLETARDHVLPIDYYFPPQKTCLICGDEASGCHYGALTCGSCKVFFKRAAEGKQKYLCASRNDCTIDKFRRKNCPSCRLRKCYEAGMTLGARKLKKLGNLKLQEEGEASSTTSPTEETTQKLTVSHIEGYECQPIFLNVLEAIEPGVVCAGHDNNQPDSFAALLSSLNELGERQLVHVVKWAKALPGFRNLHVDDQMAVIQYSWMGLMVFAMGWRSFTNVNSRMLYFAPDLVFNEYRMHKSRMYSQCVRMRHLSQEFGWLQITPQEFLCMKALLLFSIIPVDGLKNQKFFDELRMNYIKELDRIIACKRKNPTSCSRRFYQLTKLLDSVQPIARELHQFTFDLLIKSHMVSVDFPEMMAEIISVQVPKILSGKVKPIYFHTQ
# T1 sequence (Q96SW2 whole entry, looked up): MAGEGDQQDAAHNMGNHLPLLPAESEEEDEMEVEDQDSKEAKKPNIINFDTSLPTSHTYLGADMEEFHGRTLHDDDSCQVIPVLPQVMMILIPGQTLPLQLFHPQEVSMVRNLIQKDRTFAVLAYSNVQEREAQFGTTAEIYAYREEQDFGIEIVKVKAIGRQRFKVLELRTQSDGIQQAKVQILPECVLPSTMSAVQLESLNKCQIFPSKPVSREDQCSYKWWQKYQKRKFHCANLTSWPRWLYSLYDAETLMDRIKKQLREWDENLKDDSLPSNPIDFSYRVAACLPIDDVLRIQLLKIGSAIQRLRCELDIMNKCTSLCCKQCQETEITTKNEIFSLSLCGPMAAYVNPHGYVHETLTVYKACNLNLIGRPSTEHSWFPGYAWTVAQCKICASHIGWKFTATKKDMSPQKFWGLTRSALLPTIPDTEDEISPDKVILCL
Activity [1] [%],Activity [2] [%],"remaining at 0.5 h, 1 µM [3] [%]",Activity [4] [%],Compound,CC50 (LNCaP) [nM],CC50 (VCaP) [nM],other results
51,94,86.7,,CC1(C)[C@H](NC(=O)c2ccc(N3CCN(CCC4CCN(c5ccc6nnn(C7CCC(=O)NC7=O)c(=O)c6c5)CC4)CC3)cc2)C(C)(C)[C@H]1Oc1ccc(C#N)c(Cl)c1 (stereo partly drawn),449,120,
86,98,,94,CC1(C)[C@H](NC(=O)c2ccc(N3CCN(CCOC4CCN(C(=O)COc5ccc6nnn(C7CCC(=O)NC7=O)c(=O)c6c5)CC4)CC3)cc2)C(C)(C)[C@H]1Oc1ccc(C#N)c(Cl)c1 (stereo partly drawn),1300,141,
79,91,71.7,95,CC1(C)[C@H](NC(=O)c2ccc(N3CCN(CC4CCN(c5ccc6nnn(C7CCC(=O)NC7=O)c(=O)c6c5)CC4)CC3)cc2)C(C)(C)[C@H]1Oc1ccc(C#N)c(Cl)c1 (stereo partly drawn),259,81,
60,77,62.8,79,CC1(C)[C@H](NC(=O)c2ccc(N3CCN(C4CC5(CCN(C(=O)COc6ccc7nnn(C8CCC(=O)NC8=O)c(=O)c7c6)CC5)C4)CC3)cc2)C(C)(C)[C@H]1Oc1ccc(C#N)c(Cl)c1 (stereo partly drawn),196,76,
0,26,,71,CC1(C)[C@H](NC(=O)c2ccc(N3CCN(C4CC5(CCN(c6cccc7nnn(C8CCC(=O)NC8=O)c(=O)c67)CC5)C4)CC3)cc2)C(C)(C)[C@H]1Oc1ccc(C#N)c(Cl)c1 (stereo partly drawn),13400,,
7,87,0.56,83,CC1(C)[C@H](NC(=O)c2ccc(N3CCN(CCC4CCN(C(=O)CNc5ccc6nnn(C7CCC(=O)NC7=O)c(=O)c6c5)CC4)CC3)cc2)C(C)(C)[C@H]1Oc1ccc(C#N)c(Cl)c1 (stereo partly drawn),1090,107,
70,89,,35,CC1(C)[C@H](NC(=O)c2ccc(N3CCN(CC4CCN(C(=O)CNc5ccc6nnn(C7CCC(=O)NC7=O)c(=O)c6c5)CC4)CC3)cc2)C(C)(C)[C@H]1Oc1ccc(C#N)c(Cl)c1 (stereo partly drawn),117,3820,
28,60,,83,CC1(C)[C@H](NC(=O)c2ccc(N3CCN(CC4CCN(c5ccc6c(=O)n(C7CCC(=O)NC7=O)nnc6c5)CC4)CC3)cc2)C(C)(C)[C@H]1Oc1ccc(C#N)c(Cl)c1 (stereo partly drawn),,,
77,95,31.2,88,CC1(C)[C@H](NC(=O)c2ccc(N3CCN(CCOC4CCN(C(=O)CNc5ccc6nnn(C7CCC(=O)NC7=O)c(=O)c6c5)CC4)CC3)cc2)C(C)(C)[C@H]1Oc1ccc(C#N)c(Cl)c1 (stereo partly drawn),852,57,
82,86,92.6,90,CC1(C)[C@H](NC(=O)c2ccc(N3CCN(CCOC4CCN(C(=O)C5CN(c6ccc7nnn(C8CCC(=O)NC8=O)c(=O)c7c6)C5)CC4)CC3)cc2)C(C)(C)[C@H]1Oc1ccc(C#N)c(Cl)c1 (stereo partly drawn),762,57,half-life [5]: 4.35 h; Tmax [6]: 1.67 h; Cmax [7]: 2010 ng/mL; Cmax [8]: 20 ng/mL; Tmax ([9]; 30 mg/kg): 0.7 h; t1/2 ([10]; 30 mg/kg): 19.7 h; t1/2 [11]: 4.24 h; AUC(0-t) [12]: 4490 ng·h/mL; AUCt [13]: 7490 ng·h/mL; AUCt [14]: 150 ng·h/mL
15,77,,78,CC1(C)[C@H](NC(=O)c2ccc(N3CCN(CC4CCN(c5cccc6nnn(C7CCC(=O)NC7=O)c(=O)c56)CC4)CC3)cc2)C(C)(C)[C@H]1Oc1ccc(C#N)c(Cl)c1 (stereo partly drawn),613,,
74,84,92.9,96,CC1(C)[C@H](NC(=O)c2ccc(N3CCN(CCC4CCN(C(=O)C5CN(c6ccc7nnn(C8CCC(=O)NC8=O)c(=O)c7c6)C5)CC4)CC3)cc2)C(C)(C)[C@H]1Oc1ccc(C#N)c(Cl)c1 (stereo partly drawn),538,37,
86,89,86.8,87,CC1(C)[C@H](NC(=O)c2ccc(N3CCN(CCOC4CCN(c5ccc6nnn(C7CCC(=O)NC7=O)c(=O)c6c5)CC4)CC3)cc2)C(C)(C)[C@H]1Oc1ccc(C#N)c(Cl)c1 (stereo partly drawn),523,22,"half-life [5]: 4.68 h; Tmax [6]: 2 h; Cmax [7]: 1780 ng/mL; Cmax ([8]; ICR, read-out: Cmax): 280 ng/mL; Tmax ([9]; ICR, read-out: Tmax): 2 h; half-life ([10]; ICR): 5.58 h; t1/2 [11]: 4.51 h; AUC(0-t) [12]: 14300 ng·h/mL; AUCt [13]: 10700 ng·h/mL; AUC(0-t) ([14]; ICR): 2840 ng·h/mL"
61,77,85.5,39,CC1(C)[C@H](NC(=O)c2ccc(N3CCN(C4CC5(CCN(C(=O)CNc6ccc7nnn(C8CCC(=O)NC8=O)c(=O)c7c6)CC5)C4)CC3)cc2)C(C)(C)[C@H]1Oc1ccc(C#N)c(Cl)c1 (stereo partly drawn),208,54,
77,93,93.7,99,CC1(C)[C@H](NC(=O)c2ccc(N3CCN(CCC4CCN(C(=O)C5CCN(c6ccc7nnn(C8CCC(=O)NC8=O)c(=O)c7c6)CC5)CC4)CC3)cc2)C(C)(C)[C@H]1Oc1ccc(C#N)c(Cl)c1 (stereo partly drawn),316,52,
89,40,,51,CC1(C)[C@H](NC(=O)c2ccc(N3CCN(CC4CCN(C(=O)COc5ccc6nnn(C7CCC(=O)NC7=O)c(=O)c6c5)CC4)CC3)cc2)C(C)(C)[C@H]1Oc1ccc(C#N)c(Cl)c1 (stereo partly drawn),804,,
15,95,,81,CC1(C)[C@H](NC(=O)c2ccc(N3CCN(C4CC5(CCN(c6ccc7nnn(C8CCC(=O)NC8=O)c(=O)c7c6)CC5)C4)CC3)cc2)C(C)(C)[C@H]1Oc1ccc(C#N)c(Cl)c1 (stereo partly drawn),214,113,
0,31,,90,CC1(C)[C@H](NC(=O)c2ccc(N3CCN(CCC4CCN(c5cccc6nnn(C7CCC(=O)NC7=O)c(=O)c56)CC4)CC3)cc2)C(C)(C)[C@H]1Oc1ccc(C#N)c(Cl)c1 (stereo partly drawn),> 10000,1580,
72,92,78.4,98,CC1(C)[C@H](NC(=O)c2ccc(N3CCN(CCOC4CCN(C(=O)C5CCN(c6ccc7nnn(C8CCC(=O)NC8=O)c(=O)c7c6)CC5)CC4)CC3)cc2)C(C)(C)[C@H]1Oc1ccc(C#N)c(Cl)c1 (stereo partly drawn),847,80,
0,79,,0,CC1(C)[C@H](NC(=O)c2ccc(N3CCN(C4CC5(CCN(C(=O)C6CN(c7ccc8nnn(C9CCC(=O)NC9=O)c(=O)c8c7)C6)CC5)C4)CC3)cc2)C(C)(C)[C@H]1Oc1ccc(C#N)c(Cl)c1 (stereo partly drawn),312,135,
0,50,2.98,82,CC1(C)[C@H](NC(=O)c2ccc(N3CCN(CCC4CCN(C(=O)COc5ccc6nnn(C7CCC(=O)NC7=O)c(=O)c6c5)CC4)CC3)cc2)C(C)(C)[C@H]1Oc1ccc(C#N)c(Cl)c1 (stereo partly drawn),3180,46,
90,89,74.3,94,CC1(C)[C@H](NC(=O)c2ccc(N3CCN(CC4CCN(C(=O)C5CCN(c6ccc7nnn(C8CCC(=O)NC8=O)c(=O)c7c6)CC5)CC4)CC3)cc2)C(C)(C)[C@H]1Oc1ccc(C#N)c(Cl)c1 (stereo partly drawn),108,45,

Compound,Activity [1] [%],Activity [2] [%],"remaining at 0.5 h, 1 µM [3] [%]",Activity [4] [%],CC50 (LNCaP) [nM],CC50 (VCaP) [nM],other results
O=C1CC2(CCCC2)CC(=O)N1CCCCN1CCN(c2ncccn2)CC1 [BUSPIRONE],,,0.03,,,,

# — ChEMBL document CHEMBL4706590, “Design and characterization of cereblon-mediated androgen receptor proteolysis-targeting chimeras” (Eur J Med Chem, 2020)
